Reference: ChEMBL document CHEMBL4152268, “Synthesis of proline derived benzenesulfonamides: A potent anti-Trypanosoma brucei gambiense agent” (Eur J Med Chem, 2018)

Tests used:
Rattus norvegicus [1] = assay: Antiinflammatory activity in rat assessed as inhibition of carrageenan-induced paw edema at 100 mg/kg, po administered 1 hr followed by carrageenan challenge measured at 2 hrs by plethysmometer relative to control; format: functional
Method in brief: (§1)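 Rats dosed orally (test compounds 100 mg/kg; indomethacin reference 25 mg/kg). One hour later, 1% carrageenan suspension (0.05 mL/animal) was injected sub-plantar into the right hind paw. Paw size was measured by mercury-displacement plethysmometer, calibrated beforehand, at intervals after injection. Activity was calculated as percentage decrease in carrageenan-induced edema relative to control.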

Rattus norvegicus [2] = assay: Antiinflammatory activity in rat assessed as inhibition of carrageenan-induced paw edema at 100 mg/kg, po administered 1 hr followed by carrageenan challenge measured at 1 hr by plethysmometer relative to control; format: functional; method in brief: as §1
[3] = tested on: Trypanosoma brucei gambiense; assay: Antitrypanosomal activity against Trypanosoma brucei gambiense GUTat 3.1 after 72 hrs by Alamar Blue assay; format: functional, organism-based; conditions: GUTat 3.1, 72 h
Method in brief: (§2)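 T. b. gambiense GUTat 3.1 was cultured in supplemented IMDM with 10% heat-inactivated FBS at 37 °C under 5.0% CO2/95% air. Parasites were seeded in 96-well plates, and compound in 5.0% DMSO was added for 72 h. Alamar Blue was then added for 3-6 h and fluorescence read (ex 528/20, em 590/35 nm). IC50 was obtained from the plate-reader software.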

Rattus norvegicus [4] = assay: Antiinflammatory activity in rat assessed as inhibition of carrageenan-induced paw edema at 100 mg/kg, po administered 1 hr followed by carrageenan challenge measured at 3 hrs by plethysmometer relative to control; format: functional; method in brief: as §1
Rattus norvegicus [5] = assay: Antiinflammatory activity in rat assessed as inhibition of carrageenan-induced paw edema at 100 mg/kg, po administered 1 hr followed by carrageenan challenge measured at 0.5 hrs by plethysmometer relative to control; format: functional; method in brief: as §1
Mus musculus = assay: Toxicity in ip dosed mouse measured over 72 hrs; format: organism-based; conditions: in vivo
Method in brief: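 Male mice, grouped, given graded intraperitoneal doses; watched continuously 6 h, then kept under observation to 72 h, monitored 4 times daily, with behavioural changes and deaths recorded. Humane endpoints applied, with CO2 euthanasia. Percentage death per dose converted to probits to derive LD50 (μM/kg); mortality rate = dead/group size ×100.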

[6] = tested on: Trypanosoma brucei gambiense; assay: Antitrypanosomal activity against Trypanosoma brucei gambiense; format: functional, organism-based; method in brief: as §2
[7] = tested on: Trypanosoma brucei brucei; assay: Antitrypanosomal activity against Trypanosoma brucei brucei after 48 hrs by Alamar blue assay; format: functional, organism-based
Rattus norvegicus [8] = assay: Antiinflammatory activity in rat assessed as inhibition of carrageenan-induced paw edema at 25 mg/kg, po administered 1 hr followed by carrageenan challenge measured at 0.5 hrs by plethysmometer relative to control; format: functional; method in brief: as §1
Rattus norvegicus [9] = assay: Antiinflammatory activity in rat assessed as inhibition of carrageenan-induced paw edema at 25 mg/kg, po administered 1 hr followed by carrageenan challenge measured at 1 hr by plethysmometer relative to control; format: functional; method in brief: as §1
Rattus norvegicus [10] = assay: Antiinflammatory activity in rat assessed as inhibition of carrageenan-induced paw edema at 25 mg/kg, po administered 1 hr followed by carrageenan challenge measured at 3 hrs by plethysmometer relative to control; format: functional; method in brief: as §1
Rattus norvegicus [11] = assay: Antiinflammatory activity in rat assessed as inhibition of carrageenan-induced paw edema at 25 mg/kg, po administered 1 hr followed by carrageenan challenge measured at 2 hrs by plethysmometer relative to control; format: functional; method in brief: as §1

| IC50 [6] [µM] | IC50 [7] [µM] | SMILES | inhibition in vivo at 100 mg/kg (Rattus norvegicus [1]) [%] | inhibition in vivo at 100 mg/kg (Rattus norvegicus [2]) [%] | IC50 [3] [µM] | inhibition in vivo at 100 mg/kg (Rattus norvegicus [4]) [%] | inhibition in vivo at 100 mg/kg (Rattus norvegicus [5]) [%] | LD50 (Mus musculus) [µM/g] | inhibition in vivo at 25 mg/kg (Rattus norvegicus [8]) [%] | inhibition in vivo at 25 mg/kg (Rattus norvegicus [9]) [%] | inhibition in vivo at 25 mg/kg (Rattus norvegicus [10]) [%] | inhibition in vivo at 25 mg/kg (Rattus norvegicus [11]) [%] |
| --- | --- | --- | --- | --- | --- | --- | --- | --- | --- | --- | --- | --- |
| – | – | Cc1ccccc1S(=O)(=O)N1CC(O)C[C@H]1C(=O)Nc1ccc(C(=O)O)cc1 (stereo partly specified) | 23.4 | 21.2 | 0.157 | 25.3 | 38.6 | 9.98 | – | – | – | – |
| – | – | O=C(O)c1ccc(NC(=O)[C@@H]2CCCN2S(=O)(=O)c2ccccc2)cc1 | 29.4 | 26.3 | 0.159 | 31.1 | 23.6 | 10.06 | – | – | – | – |
| – | – | Cc1ccc(S(=O)(=O)N2CC(O)C[C@H]2C(=O)Nc2ccc(C(=O)O)cc2)cc1 (stereo partly specified) | 67.2 | 60 | 0.155 | 84 | 58 | 12.01 | – | – | – | – |
| – | – | Cc1ccc(S(=O)(=O)N2CCC[C@H]2C(=O)Nc2ccc(C(=O)O)cc2)cc1 | 36.3 | 31.5 | 0.101 | 35.3 | 28.8 | 11.92 | – | – | – | – |
| – | – | O=C(O)c1ccc(NC(=O)[C@@H]2CC(O)CN2S(=O)(=O)c2ccccc2)cc1 (stereo partly specified) | 27.3 | 24.7 | 0.16 | 1.85 | 33.9 | 12.07 | – | – | – | – |
| 1.3 | – | CCS(=O)(=O)N1CCCc2cc(NS(=O)(=O)c3ccccc3F)ccc21 | – | – | – | – | – | – | – | – | – | – |
| – | – | Cc1ccccc1S(=O)(=O)N1CCC[C@H]1C(=O)Nc1ccc(C(=O)O)cc1 | 36.3 | 39.4 | 0.134 | 40 | 35.8 | 13.09 | – | – | – | – |
| – | – | O=C(O)c1ccc(NC(=O)[C@@H]2CCCN2S(=O)(=O)c2ccc([N+](=O)[O-])cc2)cc1 | 50.1 | 45.9 | 0.002 | 52.3 | 42.1 | 8.65 | – | – | – | – |
| – | – | O=C(O)c1ccc(NC(=O)[C@@H]2CC(O)CN2S(=O)(=O)c2ccc([N+](=O)[O-])cc2)cc1 (stereo partly specified) | 52.2 | 48.5 | 0.144 | 62.8 | 44.1 | 10.28 | – | – | – | – |
| – | 0.12 | CCCCN(CCCC)c1c([N+](=O)[O-])cc(S(=O)(=O)Nc2ccccc2)cc1[N+](=O)[O-] | – | – | – | – | – | – | – | – | – | – |
| – | – | COc1ccc2c(c1)c(CC(=O)O)c(C)n2C(=O)c1ccc(Cl)cc1 [INDOMETHACIN] | – | – | – | – | – | – | 56.9 | 63.5 | 63.6 | 64.8 |
| – | – | Nc1nc(N)nc(Nc2ccc([As]3SCC(CO)S3)cc2)n1 (stereo unspecified) [MELARSOPROL] | – | – | 0.005 | – | – | 8.75 | – | – | – | – |
